Data: PMC12257578 (Drug Development Research, 2025)
Read-outs that look alike come from different tables or passages of the source. One block for each compound: values may come before it.

Assays:
[1] = test system: Leishmania donovani strain 9515 promastigotes; experiment: Antipromastigote resazurin assay, L. donovani; type: cell-based; details: read-out: Antipromastigote activity IC50
Outline: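 L. donovani strain 9515 (MHOM/IN/95/9515) promastigotes were kept at 26°C in supplemented M199 with 10% FBS, pH 7.3–7.4. Log-phase cells were seeded at 1.25 × 10^6 cells/mL with seven two-fold dilutions of test compound. […] After 48 h at 26°C, 0.01% resazurin in PBS was added for 24 h in the dark. IC50 came from absorbance.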

[2] = test system: Leishmania donovani strain 9515 intramacrophage amastigotes; experiment: Intramacrophage antileishmanial assay; type: cell-based
[3] = test system: T. congolense strain IL3000; experiment: Antitrypanosomal Cell-TiterGlo assay, T. congolense; type: cell-based, Trypanosoma congolense; details: read-out: Antitrypomastigote activity IC50 ± SD
[4] = test system: Trypanosoma brucei brucei GUTat3.1; experiment: Antitrypanosomal Cell-TiterGlo assay, T.b. brucei; type: cell-based; details: read-out: Antitrypomastigote activity IC50 ± SD
Outline: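 Blood-stage T. b. brucei GUTat3.1 at 2500 cells/mL was first screened at 0.25 and 25 µg/mL. […] Plates ran 72 h, then CellTiter-Glo was added, shaken 2 min and held 10 min at room temperature for lysis. IC50 came from bioluminescence, mean ± SD of three biological replicates.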

[5] = test system: L. major strain NIH S promastigotes; experiment: Antipromastigote resazurin assay, L. major; type: cell-based; details: Leishmania major, read-out: Antipromastigote activity IC50
[6] = test system: T. equiperdum strain IVM‐t1; experiment: Antitrypanosomal Cell-TiterGlo assay, T. equiperdum; type: cell-based, Trypanosoma equiperdum; details: read-out: Antitrypomastigote activity IC50 ± SD
[7] = test system: L. major strain NIH S intramacrophage amastigotes; experiment: Intramacrophage antileishmanial assay; type: cell-based; details: Leishmania major
[8] = Animal cytotoxicity, CCK-8 assay in MDBK cells; type: cell-based, bovine; details: bovine
Outline: (§1)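 MDBK bovine kidney cells at 10 000 cells/mL were exposed to two-fold serial dilutions of test compound for 72 h at 37°C, 5% CO2, humidified. CCK-8 reagent was then added, followed by a further 4 h incubation. Absorbance was read and CC50 derived, reported as mean ± SD of three biological replicates.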

[9] = test system: human colorectal adenocarcinoma (CaCO2) cells; details: ref Tshiluka et al. [2023]; Tshiluka et al. [2025]; cited from earlier work
[10] = test system: T. brucei gambiense strain IL1922; experiment: Antitrypanosomal Cell-TiterGlo assay, T.b. gambiense; type: cell-based, Trypanosoma brucei gambiense; details: read-out: Antitrypomastigote activity IC50 ± SD; Tbg IL1922, 72 h
[11] = test system: Madin‐Darby bovine kidney (MDBK) cell line; experiment: Animal cytotoxicity, CCK-8 assay in MDBK cells; type: cell-based; details: read-out: Cytotoxicity CC50 ± SD MDBK, 72 h
Outline: as §1

[12] = General cytotoxicity, resazurin assay in Vero cells; type: cell-based; details: African green monkey
Outline: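 Vero cells at 60,000 cells/mL were pre-incubated 24 h, then treated with a two-fold dilution series starting from 100 μM test compound for 72 h. […] Emetine served as control.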

[13] = 24 h, read-out: Static anti‐amastigote activity IC50
[14] = 72 h, read-out: Cidal anti‐amastigote activity IC50

IC50 ([4]; Trypanosoma brucei, 72 h): > 58 µM
IC50 [2, 13]: > 10 µM
IC50 [2, 14]: > 10 µM
IC50 [7, 13]: > 10 µM
IC50 [7, 14]: > 10 µM
Compound: CCC[C@H](NC(=O)CN1C(=O)SC(=Cc2ccc3c(c2)OCO3)C1=O)C(=O)OCC [Compound 8, Ethyl {2-[5-(benzo[d] [1,3]dioxol-5-ylmethylene)-2,4-dioxothiazolidin-3-yl]acetyl}norvalinate]
IC50 [1]: 85.86 ± 0.39 µM
IC50 ([3]; Trypanosoma congolense, 72 h): > 58 µM
IC50 [5]: > 100 µM
IC50 ([6]; Trypanosoma equiperdum, 72 h): > 58 µM
CC50 at 72 h [8]: 97.1 ± 9.3 µM
Toxicity on CaCO2 (Caco‐2) cells in words [9]: reduced cell viability

IC50 ([4]; Tbb GuTat3.1, 72 h): 0.068 µM
Compound: N=C(N)c1ccc(N=NNc2ccc(C(=N)N)cc2)cc1 [Diminazene aceturate, diminazene aceturate]
IC50 ([3]; Tc IL3000, 72 h): 0.09 µM
IC50 [10]: 0.011 µM
IC50 ([6]; Teq IVM‐t1, 72 h): 0.022 ± 0.002 µM
CC50 [11]: > 355 µM

IC50 ([4]; Trypanosoma brucei, 72 h): 0.07 ± 0.02 µM
Compound: Cc1ccc(C(=O)Nc2ccc(S(=O)(=O)O)c3cc(S(=O)(=O)O)cc(S(=O)(=O)O)c23)cc1NC(=O)c1cccc(NC(=O)Nc2cccc(C(=O)Nc3cc(C(=O)Nc4ccc(S(=O)(=O)O)c5cc(S(=O)(=O)O)cc(S(=O)(=O)O)c45)ccc3C)c2)c1 [Suramin, suramin]
CC50 at 72 h [8]: > 70 µM

More lines, now with the values behind:

Compound: C[C@@H]1[C@H](O)[C@@H](C)/C=C/C=C/C=C/C=C/C=C/C=C/C=C/[C@H](O[C@@H]2O[C@H](C)[C@@H](O)[C@H](N)[C@@H]2O)C[C@@H]2O[C@](O)(C[C@@H](O)C[C@@H](O)[C@H](O)CC[C@@H](O)C[C@@H](O)CC(=O)O[C@H]1C)C[C@H](O)[C@H]2C(=O)O [AMB, Amphotericin B]
IC50 [1]: 0.02 ± 0.009 µM
IC50 [2, 13]: 0.05 µM

Compound: CC[C@H]1CN2CCc3cc(OC)c(OC)cc3[C@@H]2C[C@@H]1C[C@H]1NCCc2cc(OC)c(OC)cc21 [Em, Emetine]
CC50 at 72 h [12]: 0.08 ± 0.009 µM
